# Measurements reported in ChEMBL document CHEMBL1125797, “Synthesis, characterization and myocardial uptake of cationic bis(arene)technetium(I) complexes” (J Med Chem, 1991).
# Experiments:
# Rattus norvegicus [1] = experiment: Biodistribution of compound in rat lungs at 1440 min after intravenous administration; assay type: ADME, organism-based, Lung; details: in vivo, 24 h
# Outline: (§1)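 Rats received the 99mTc complex in normal saline (~12.5 μCi/mL) by lateral tail vein injection at ~25 μCi/kg and were killed by cervical dislocation at the stated time. Tissues were washed with saline, blotted, weighed and γ-counted to give percent injected dose/g. Time-course values are averages of male and female rats.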
# Rattus norvegicus [2] = experiment: Biodistribution of compound in rat lungs at 180 min after intravenous administration; assay type: ADME, organism-based, Lung; details: in vivo, 3 h; outline: as §1
# Rattus norvegicus [3] = experiment: Biodistribution of compound in rat lungs at 360 min after intravenous administration; assay type: ADME, organism-based, Lung; details: in vivo, 6 h; outline: as §1
# Rattus norvegicus [4] = experiment: Biodistribution of compound in rat lungs at 45 min after intravenous administration; assay type: ADME, organism-based, Lung; details: in vivo, 0.75 h; outline: as §1
# Rattus norvegicus [5] = experiment: Biodistribution of compound in rat lungs at 5 min after intravenous administration; assay type: ADME, organism-based, Lung; details: in vivo; outline: as §1
# Rattus norvegicus [6] = experiment: Biodistribution of compound in rat lungs at 90 min after intravenous administration; assay type: ADME, organism-based, Lung; details: in vivo, 1.5 h; outline: as §1
# Rattus norvegicus [7] = experiment: Biodistribution of compound in rat muscle at 1440 min after intravenous administration; assay type: ADME, organism-based, Muscle tissue; details: in vivo, 24 h; outline: as §1
# Rattus norvegicus [8] = experiment: Biodistribution of compound in rat muscle at 180 min after intravenous administration; assay type: ADME, organism-based, Muscle tissue; details: in vivo, 3 h; outline: as §1
# Rattus norvegicus [9] = experiment: Biodistribution of compound in rat muscle at 360 min after intravenous administration; assay type: ADME, organism-based, Muscle tissue; details: in vivo, 6 h; outline: as §1
# Rattus norvegicus [10] = experiment: Biodistribution of compound in rat muscle at 45 min after intravenous administration; assay type: ADME, organism-based, Muscle tissue; details: in vivo, 0.75 h; outline: as §1
# Rattus norvegicus [11] = experiment: Biodistribution of compound in rat muscle at 5 min after intravenous administration; assay type: ADME, organism-based, Muscle tissue; details: in vivo; outline: as §1
# Rattus norvegicus [12] = experiment: Biodistribution of compound in rat muscle at 90 min after intravenous administration; assay type: ADME, organism-based, Muscle tissue; details: in vivo, 1.5 h; outline: as §1
# Rattus norvegicus [13] = experiment: Biodistribution of compound in rat bone at 1440 min after intravenous administration; assay type: ADME, organism-based, Bone element; details: in vivo, 24 h
# Outline: (§2)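 Time course in Sprague-Dawley rats after lateral tail-vein injection of the 99mTc complex in normal saline (~12.5 μCi/mL) at ~25 μCi/kg. Tissues were sampled at the stated times, washed with saline, blotted, weighed and γ-counted to give percent injected dose per g. Values are averages of male and female rats.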
# Rattus norvegicus [14] = experiment: Biodistribution of compound in rat bone at 180 min after intravenous administration; assay type: ADME, organism-based, Bone element; details: in vivo, 3 h; outline: as §2
# Rattus norvegicus [15] = experiment: Biodistribution of compound in rat bone at 45 min after intravenous administration; assay type: ADME, organism-based, Bone element; details: in vivo, 0.75 h; outline: as §2
# Rattus norvegicus [16] = experiment: Biodistribution of compound in rat bone at 5 min after intravenous administration; assay type: ADME, organism-based, Bone element; details: in vivo; outline: as §2
# Rattus norvegicus [17] = experiment: Biodistribution of compound in rat bone at 90 min after intravenous administration; assay type: ADME, organism-based, Bone element; details: in vivo, 1.5 h; outline: as §2
# Rattus norvegicus [18] = experiment: Biodistribution of compound in rat bone marrow at 1440 min after intravenous administration; assay type: ADME, organism-based; details: in vivo, 24 h; outline: as §2
# Rattus norvegicus [19] = experiment: Biodistribution of compound in rat bone marrow at 180 min after intravenous administration; assay type: ADME, organism-based; details: in vivo, 3 h; outline: as §2
# Rattus norvegicus [20] = experiment: Biodistribution of compound in rat bone marrow at 360 min after intravenous administration; assay type: ADME, organism-based; details: in vivo, 6 h; outline: as §2
# Rattus norvegicus [21] = experiment: Biodistribution of compound in rat bone marrow at 45 min after intravenous administration; assay type: ADME, organism-based; details: in vivo, 0.75 h; outline: as §2
# Rattus norvegicus [22] = experiment: Biodistribution of compound in rat bone marrow at 90 min after intravenous administration; assay type: ADME, organism-based; details: in vivo, 1.5 h; outline: as §2
# Rattus norvegicus [23] = experiment: Biodistribution of compound in rat bone marrow at 5 min after intravenous administration; assay type: ADME, organism-based; details: in vivo; outline: as §2
# Rattus norvegicus [24] = experiment: Biodistribution of compound in rat brain after 5 min of administration; assay type: ADME, organism-based; details: in vivo
# Rattus norvegicus [25] = experiment: Biodistribution of compound in rat eye at 1440 min after intravenous administration; assay type: ADME, organism-based; details: in vivo, 24 h; outline: as §2
# Rattus norvegicus [26] = experiment: Biodistribution of compound in rat eye at 180 min after intravenous administration; assay type: ADME, organism-based; details: in vivo, 3 h; outline: as §2
# Rattus norvegicus [27] = experiment: Biodistribution of compound in rat eye at 360 min after intravenous administration; assay type: ADME, organism-based; details: in vivo, 6 h; outline: as §2
# Rattus norvegicus [28] = experiment: Biodistribution of compound in rat eye at 45 min after intravenous administration; assay type: ADME, organism-based; details: in vivo, 0.75 h; outline: as §2
# Rattus norvegicus [29] = experiment: Biodistribution of compound in rat eye at 5 min after intravenous administration; assay type: ADME, organism-based; details: in vivo; outline: as §2
# Rattus norvegicus [30] = experiment: Biodistribution of compound in rat eye at 90 min after intravenous administration; assay type: ADME, organism-based; details: in vivo, 1.5 h; outline: as §2
# Rattus norvegicus [31] = experiment: Biodistribution of compound in rat feces at 1440 min after intravenous administration; assay type: ADME, organism-based; details: in vivo, 24 h
# Rattus norvegicus [32] = experiment: Biodistribution of compound in rat feces at 360 min after intravenous administration; assay type: ADME, organism-based; details: in vivo, 6 h
# Rattus norvegicus [33] = experiment: Biodistribution of compound in rat liver after 5 min of administration.; assay type: ADME, organism-based; details: in vivo
# Outline: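 Female Sprague-Dawley rats (150–200 g) received the complex in normal saline (~12.5 μCi/mL) through a lateral tail vein at ~25 μCi/kg. Rats were killed by cervical dislocation 5 min after injection. Tissues were washed with saline, blotted, weighed and γ-counted to give percent injected dose/g tissue.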
# Rattus norvegicus [34] = experiment: Biodistribution of compound in rat liver at 45 min after intravenous administration; assay type: ADME, organism-based; details: in vivo, 0.75 h; outline: as §1
# Rattus norvegicus [35] = experiment: Biodistribution of compound in rat blood at 45 min after intravenous administration; assay type: ADME, organism-based; details: in vivo, 0.75 h; outline: as §2
# Rattus norvegicus [36] = experiment: Biodistribution of compound in rat bone at 360 min after intravenous administration; assay type: ADME, organism-based, Bone element; details: in vivo, 6 h; outline: as §2
substance,measurement,setting,value
"Bis(1,2,3,5-tetramethylbenzene)technetium",Dose/g,Rattus norvegicus [1],0.18 % dose/organ
same,Dose/g,Rattus norvegicus [2],0.81 % dose/organ
same,Dose/g,Rattus norvegicus [3],0.7 % dose/organ
same,Dose/g,Rattus norvegicus [4],1.5 % dose/organ
same,Dose/g,Rattus norvegicus [5],1.4 % dose/organ
same,Dose/g,Rattus norvegicus [6],1.17 % dose/organ
same,Dose/g,Rattus norvegicus [7],56 % dose/organ
same,Dose/g,Rattus norvegicus [8],44 % dose/organ
same,Dose/g,Rattus norvegicus [9],31 % dose/organ
same,Dose/g,Rattus norvegicus [10],30 % dose/organ
same,Dose/g,Rattus norvegicus [11],44 % dose/organ
same,Dose/g,Rattus norvegicus [12],42 % dose/organ
same,Dose/g,Rattus norvegicus [13],1.7 % dose/organ
same,Dose/g,Rattus norvegicus [14],2.2 % dose/organ
same,Dose/g,Rattus norvegicus [15],2.6 % dose/organ
same,Dose/g,Rattus norvegicus [16],3.8 % dose/organ
same,Dose/g,Rattus norvegicus [17],3.5 % dose/organ
same,Dose/g,Rattus norvegicus [18],0.1 % dose/organ
same,Dose/g,Rattus norvegicus [19],0.2 % dose/organ
same,Dose/g,Rattus norvegicus [20],0.11 % dose/organ
same,Dose/g,Rattus norvegicus [21],0.24 % dose/organ
same,Dose/g,Rattus norvegicus [22],0.28 % dose/organ
same,Dose/g,Rattus norvegicus [23],0.43 % dose/organ
same,Dose/g,Rattus norvegicus [24],0.02%
same,Dose/g,Rattus norvegicus [25],0.01 % dose/organ
same,Dose/g,Rattus norvegicus [26],0.02 % dose
same,Dose/g,Rattus norvegicus [27],0.022 % dose
same,Dose/g,Rattus norvegicus [28],0.023 % dose
same,Dose/g,Rattus norvegicus [29],0.03 % dose
same,Dose/g,Rattus norvegicus [30],0.021 % dose
same,Dose/g,Rattus norvegicus [31],30 % dose
same,Dose/g,Rattus norvegicus [32],0.3 % dose
same,Dose/g,Rattus norvegicus [33],0.67%
same,Dose/g,Rattus norvegicus [34],4 % dose
same,Dose/ml,Rattus norvegicus [35],0.51 % dose
same,Dose/g,Rattus norvegicus [36],1.4 % dose
